Experimental data as given in publication PMC7482441 (Pharmacological Research, 2020).

What was measured:
ambulant boys with DMD = experiment: Phase Ib safety assessments; assay type: in vivo, human
Summary of the method: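 Open-label study in boys aged 6–14 with genetically confirmed DMD, walking ≥75 m and on stable corticosteroids ≥6 months. Dosing was oral, 50–300 mg TID for 4 weeks, in 4 ascending cohorts. Assessments at screening, weeks 1, 2 and 4, and 1–2 weeks post-treatment: physical exam, AEs, supine/standing blood pressure and heart rate, respiratory rate. Also 12-lead ECG with QT, read locally and centrally, plus blood/urine haematology and biochemistry.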

UMX 101 hamsters = conditions: lifelong preventive treatment; cited from earlier work
skeletal muscle = experiment: NMRI of skeletal muscle; assay type: in vivo, human; conditions: dose escalation, 4-week treatment
Summary of the method: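 NMRI of both lower limbs was acquired locally at baseline and week 4 of oral treatment (50–300 mg TID, 4 ascending-dose cohorts). Indices were water T2 and fat fraction in skeletal muscle. Descriptive statistics were produced per cohort.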

TNFα = experiment: Circulating biomarker, baseline vs 4-week treatment; assay type: in vivo, human; conditions: 20 DMD patients, Luminex, p-value 0.0009, FDR 0.24
SCGB3A2 = experiment: as above; assay type: in vivo, human; conditions: 20 DMD patients, OLink, p-value 1.3e-5, FDR 0.001
IGFBP1 = experiment: as above; assay type: in vivo, human; conditions: 20 DMD patients, OLink, p-value 1.7e-8, FDR 4e-6
[1] = test system: TR (Transferrin receptor); experiment: as above; assay type: in vivo, human; conditions: 20 DMD patients, OLink, p-value 3.0e-6, FDR 0.0004
FAS = experiment: as above; assay type: in vivo, human; conditions: 20 DMD patients, OLink, p-value 0.0007, FDR 0.24
mdx mice = conditions: short and long term studies in mdx mice; cited from earlier work
CCL15 = experiment: Circulating biomarker, baseline vs 4-week treatment; assay type: in vivo, human; conditions: 20 DMD patients, OLink, p-value 0.0003, FDR 0.17
[2] = test system: CK MM (Creatine Kinase MM isoform); experiment: as above; assay type: in vivo, human; conditions: 20 DMD patients, Electrophoresis, p-value 0.0009, FDR 0.24
[3] = Cohort 1 N = 5, 150 to 225 mg daily oral, 4 weeks
[4] = Cohort 2 N = 5, 300 to 450 mg daily oral, 4 weeks
[5] = Cohort 3 N = 5, 450 to 600 mg daily oral, 4 weeks
[6] = Cohort 4 N = 5, 600 to 900 mg daily oral, 4 weeks

In the case of `[H]/N=C(\N)NC(=O)c1cc(S(C)(=O)=O)c(S(C)(=O)=O)cc1C` [Rimeporide], the “12-lead ECGs” value (ambulant boys with DMD; 4-week treatment) was “no clinically important changes”, the “Abdominal pain upper: patients (events)” value (ambulant boys with DMD; All patients N = 20, 4 weeks) was 2 (3 events) and the “Chills: patients (events)” value (ambulant boys with DMD; All patients N = 20, 4 weeks) was 1 (2 events). For the same molecule, the “Cough: patients (events)” value (ambulant boys with DMD; All patients N = 20, 4 weeks) was 3 (3 events), the “Dizziness: patients (events)” value (ambulant boys with DMD; All patients N = 20, 4 weeks) was 1 (1 event) and the “Ear and labyrinth disorders: patients (events)” value (from here on “Ear and labyrinth disorders”) (ambulant boys with DMD; All patients N = 20, 4 weeks) was 1 (1 event). The “Fall: patients (events)” value (ambulant boys with DMD; All patients N = 20, 4 weeks) was 1 (1 event), the “Flushing: patients (events)” value (ambulant boys with DMD; All patients N = 20, 4 weeks) was 2 (3 events) and the “Gastrointestinal disorders: patients (events)” value (from here on “Gastrointestinal disorders”) (ambulant boys with DMD; All patients N = 20, 4 weeks) was 6 (10 events). The “General disorders and administration site conditions: patients (events)” value (ambulant boys with DMD; All patients N = 20, 4 weeks) was 2 (3 events), the “Infections and infestations: patients (events)” value (“Infections and infestations” for short) (ambulant boys with DMD; All patients N = 20, 4 weeks) was 4 (4 events) and the “Injury, poisoning and procedural complications: patients (events)” value (from here on “Injury … (events)”) (ambulant boys with DMD; All patients N = 20, 4 weeks) was 1 (1 event). The “Mouth ulceration: patients (events)” value (ambulant boys with DMD; All patients N = 20, 4 weeks) was 1 (1 event), the “Nervous system disorders: patients (events)” value (“Nervous system disorders” for short) (ambulant boys with DMD; All patients N = 20, 4 weeks) was 7 (8 events) and the “Oropharyngeal pain: patients (events)” value (ambulant boys with DMD; All patients N = 20, 4 weeks) was 1 (1 event). The “Presyncope: patients (events)” value (ambulant boys with DMD; All patients N = 20, 4 weeks) was 1 (1 event), the “Pyrexia: patients (events)” value (ambulant boys with DMD; All patients N = 20, 4 weeks) was 1 (1 event) and the “Respiratory, thoracic and mediastinal disorders: patients (events)” value (shortened to “Respiratory … (events)”) (ambulant boys with DMD; All patients N = 20, 4 weeks) was 4 (4 events). The “Tympanic membrane perforation: patients (events)” value (from here on “Tympanic membrane perforation”) (ambulant boys with DMD; All patients N = 20, 4 weeks) was 1 (1 event), the “Vascular disorders: patients (events)” value (ambulant boys with DMD; All patients N = 20, 4 weeks) was 2 (3 events) and the “Vomiting: patients (events)” value (ambulant boys with DMD; All patients N = 20, 4 weeks) was 2 (2 events). The “Abdominal pain upper: patients (events)” value (ambulant boys with DMD; [3]) was 0, the “Any treatment-emergent adverse event: patients (events)” value (“Any treatment-emergent adverse event” below) (ambulant boys with DMD; [3]) was 2 (6 events) and the “Chills: patients (events)” value (ambulant boys with DMD; [3]) was 1 (2 events). The “Cough: patients (events)” value (ambulant boys with DMD; [3]) was 0, the “Diarrhoea: patients (events)” value (ambulant boys with DMD; [3]) was 0 and the “Dizziness: patients (events)” value (ambulant boys with DMD; [3]) was 0. The “Ear and labyrinth disorders” value (ambulant boys with DMD; [3]) was 0, the “Fall: patients (events)” value (ambulant boys with DMD; [3]) was 1 (1 event) and the “Flushing: patients (events)” value (ambulant boys with DMD; [3]) was 0. The “Gastrointestinal disorders” value (ambulant boys with DMD; [3]) was 0, the “General disorders and administration site conditions: patients (events)” value (ambulant boys with DMD; [3]) was 1 (2 events) and the “Headache: patients (events)” value (ambulant boys with DMD; [3]) was 1 (1 event). The “Infections and infestations” value (ambulant boys with DMD; [3]) was 0, the “Injury … (events)” value (ambulant boys with DMD; [3]) was 1 (1 event) and the “Mouth ulceration: patients (events)” value (ambulant boys with DMD; [3]) was 0. For the same molecule, the “Nasopharyngitis: patients (events)” value (ambulant boys with DMD; [3]) was 0, the “Nervous system disorders” value (ambulant boys with DMD; [3]) was 1 (1 event) and the “Oropharyngeal pain: patients (events)” value (ambulant boys with DMD; [3]) was 0. The “Presyncope: patients (events)” value (ambulant boys with DMD; [3]) was 0, the “Pyrexia: patients (events)” value (ambulant boys with DMD; [3]) was 0 and the “Respiratory … (events)” value (ambulant boys with DMD; [3]) was 0. For the same molecule, the “Tympanic membrane perforation” value (ambulant boys with DMD; [3]) was 0, the “Vascular disorders: patients (events)” value (ambulant boys with DMD; [3]) was 0 and the “Vomiting: patients (events)” value (ambulant boys with DMD; [3]) was 0. For the same molecule, the “Abdominal pain upper: patients (events)” value (ambulant boys with DMD; [4]) was 0, the “Any treatment-emergent adverse event” value (ambulant boys with DMD; [4]) was 1 (3 events) and the “Chills: patients (events)” value (ambulant boys with DMD; [4]) was 0. The “Cough: patients (events)” value (ambulant boys with DMD; [4]) was 1 (1 event), the “Diarrhoea: patients (events)” value (ambulant boys with DMD; [4]) was 0 and the “Dizziness: patients (events)” value (ambulant boys with DMD; [4]) was 0. For the same molecule, the “Ear and labyrinth disorders” value (ambulant boys with DMD; [4]) was 0, the “Fall: patients (events)” value (ambulant boys with DMD; [4]) was 0 and the “Flushing: patients (events)” value (ambulant boys with DMD; [4]) was 0. For the same molecule, the “Gastrointestinal disorders” value (ambulant boys with DMD; [4]) was 1 (1 event), the “General disorders and administration site conditions: patients (events)” value (ambulant boys with DMD; [4]) was 0 and the “Headache: patients (events)” value (ambulant boys with DMD; [4]) was 0. The “Infections and infestations” value (ambulant boys with DMD; [4]) was 1 (1 event), the “Injury … (events)” value (ambulant boys with DMD; [4]) was 0 and the “Mouth ulceration: patients (events)” value (ambulant boys with DMD; [4]) was 1 (1 event). For the same molecule, the “Nasopharyngitis: patients (events)” value (ambulant boys with DMD; [4]) was 1 (1 event), the “Nervous system disorders” value (ambulant boys with DMD; [4]) was 0 and the “Oropharyngeal pain: patients (events)” value (ambulant boys with DMD; [4]) was 0. The “Presyncope: patients (events)” value (ambulant boys with DMD; [4]) was 0, the “Pyrexia: patients (events)” value (ambulant boys with DMD; [4]) was 0 and the “Respiratory … (events)” value (ambulant boys with DMD; [4]) was 1 (1 event). For the same molecule, the “Tympanic membrane perforation” value (ambulant boys with DMD; [4]) was 0, the “Vascular disorders: patients (events)” value (ambulant boys with DMD; [4]) was 0 and the “Vomiting: patients (events)” value (ambulant boys with DMD; [4]) was 0. For the same molecule, the “Abdominal pain upper: patients (events)” value (ambulant boys with DMD; [5]) was 1 (2 events), the “Any treatment-emergent adverse event” value (ambulant boys with DMD; [5]) was 5 (15 events) and the “Chills: patients (events)” value (ambulant boys with DMD; [5]) was 0. The “Cough: patients (events)” value (ambulant boys with DMD; [5]) was 1 (1 event), the “Diarrhoea: patients (events)” value (ambulant boys with DMD; [5]) was 3 (4 events) and the “Dizziness: patients (events)” value (ambulant boys with DMD; [5]) was 1 (1 event). The “Ear and labyrinth disorders” value (ambulant boys with DMD; [5]) was 0, the “Fall: patients (events)” value (ambulant boys with DMD; [5]) was 0 and the “Flushing: patients (events)” value (ambulant boys with DMD; [5]) was 1 (1 event). For the same molecule, the “Gastrointestinal disorders” value (ambulant boys with DMD; [5]) was 4 (8 events), the “General disorders and administration site conditions: patients (events)” value (ambulant boys with DMD; [5]) was 0 and the “Headache: patients (events)” value (ambulant boys with DMD; [5]) was 2 (2 events). The “Infections and infestations” value (ambulant boys with DMD; [5]) was 2 (2 events), the “Injury … (events)” value (ambulant boys with DMD; [5]) was 0 and the “Mouth ulceration: patients (events)” value (ambulant boys with DMD; [5]) was 0. The “Nasopharyngitis: patients (events)” value (ambulant boys with DMD; [5]) was 2 (2 events), the “Nervous system disorders” value (ambulant boys with DMD; [5]) was 3 (3 events) and the “Oropharyngeal pain: patients (events)” value (ambulant boys with DMD; [5]) was 0. The “Presyncope: patients (events)” value (ambulant boys with DMD; [5]) was 0, the “Pyrexia: patients (events)” value (ambulant boys with DMD; [5]) was 0 and the “Respiratory … (events)” value (ambulant boys with DMD; [5]) was 1 (1 event). For the same molecule, the “Tympanic membrane perforation” value (ambulant boys with DMD; [5]) was 0, the “Vascular disorders: patients (events)” value (ambulant boys with DMD; [5]) was 1 (1 event) and the “Vomiting: patients (events)” value (ambulant boys with DMD; [5]) was 2 (2 events). The “Abdominal pain upper: patients (events)” value (ambulant boys with DMD; [6]) was 1 (1 event), the “Any treatment-emergent adverse event” value (ambulant boys with DMD; [6]) was 4 (13 events) and the “Chills: patients (events)” value (ambulant boys with DMD; [6]) was 0. The “Cough: patients (events)” value (ambulant boys with DMD; [6]) was 1 (1 event), the “Diarrhoea: patients (events)” value (ambulant boys with DMD; [6]) was 0 and the “Dizziness: patients (events)” value (ambulant boys with DMD; [6]) was 0. The “Ear and labyrinth disorders” value (ambulant boys with DMD; [6]) was 1 (1 event), the “Flushing: patients (events)” value (ambulant boys with DMD; [6]) was 1 (2 events) and the “Gastrointestinal disorders” value (ambulant boys with DMD; [6]) was 1 (1 event). The “General disorders and administration site conditions: patients (events)” value (ambulant boys with DMD; [6]) was 1 (1 event), the “Headache: patients (events)” value (ambulant boys with DMD; [6]) was 2 (3 events) and the “Infections and infestations” value (ambulant boys with DMD; [6]) was 1 (1 event). For the same molecule, the “Mouth ulceration: patients (events)” value (ambulant boys with DMD; [6]) was 0, the “Nasopharyngitis: patients (events)” value (ambulant boys with DMD; [6]) was 1 (1 event) and the “Nervous system disorders” value (ambulant boys with DMD; [6]) was 3 (4 events). For the same molecule, the “Oropharyngeal pain: patients (events)” value (ambulant boys with DMD; [6]) was 1 (1 event), the “Presyncope: patients (events)” value (ambulant boys with DMD; [6]) was 1 (1 event) and the “Pyrexia: patients (events)” value (ambulant boys with DMD; [6]) was 1 (1 event). For the same molecule, the “Respiratory … (events)” value (ambulant boys with DMD; [6]) was 2 (2 events), the “Tympanic membrane perforation” value (ambulant boys with DMD; [6]) was 1 (1 event) and the “Vascular disorders: patients (events)” value (ambulant boys with DMD; [6]) was 1 (2 events). The “Vomiting: patients (events)” value (ambulant boys with DMD; [6]) was 0, the gastrin levels (ambulant boys with DMD; after a four-week treatment) was “No modifications of gastrin levels” and the “TEAEs of mild intensity” value (ambulant boys with DMD; all cohorts) was “Thirty-five”. The “TEAEs reported as severe” value (ambulant boys with DMD; all cohorts) was 2, the “SAE related to study medication” value (ambulant boys with DMD; all doses, 4 weeks, 20 DMD boys) was “No SAE related to study medication was reported” and the “blood pressure and heart rate” value (ambulant boys with DMD; standing and supine, 4-week treatment) was “devoid of any blood pressure or heart rate lowering effects”. For the same molecule, the “treatment emergent adverse events (TEAEs), total events” value (ambulant boys with DMD; twelve patients of 20) was 37, the mortality (UMX 101 hamsters) was “dramatic reduction in mortality” and the “NMRI indices in skeletal muscle” value (skeletal muscle) was “No notable change”. The “TNFα: Term (TRT, linear mixed effect model, Day 28 vs Day 0)” value (TNFα) was −0.1726, the “SCGB3A2: Term (TRT, linear mixed effect model, Day 28 vs Day 0)” value (SCGB3A2) was −0.5466 and the “IGFBP1: Term (TRT, linear mixed effect model, Day 28 vs Day 0)” value (IGFBP1) was −2.7123. For the same molecule, the “TR: Term (TRT, linear mixed effect model, Day 28 vs Day 0)” value [1] was 0.5252, the “FAS: Term (TRT, linear mixed effect model, Day 28 vs Day 0)” value (FAS) was −0.2823 and the “effects in skeletal and cardiac muscles” value (mdx mice) was “potent anti-inflammatory and anti-fibrotic effects”. The “CCL15: Term (TRT, linear mixed effect model, Day 28 vs Day 0)” value (CCL15) was −0.4489 and the “CK MM: Term (TRT, linear mixed effect model, Day 28 vs Day 0)” value [2] was −0.3886.
